Assay results taken from PMC3770188 (ACS medicinal chemistry letters, 2013).
Read-outs that look alike come from different tables or passages of the source.

Columns and labels:
spermatogenesis in mice [1] = conditions: oral, low levels; cited from earlier work
RARβ = molecular target: T1, RARβ (Homo sapiens, UniProt P10826); assay: Transactivation competition assay; type: cell-based; conditions: HeLa cells, 10^−7M ATRA, increasing concentrations of retinoid, 24 hours
T1 sequence (P10826 1-455): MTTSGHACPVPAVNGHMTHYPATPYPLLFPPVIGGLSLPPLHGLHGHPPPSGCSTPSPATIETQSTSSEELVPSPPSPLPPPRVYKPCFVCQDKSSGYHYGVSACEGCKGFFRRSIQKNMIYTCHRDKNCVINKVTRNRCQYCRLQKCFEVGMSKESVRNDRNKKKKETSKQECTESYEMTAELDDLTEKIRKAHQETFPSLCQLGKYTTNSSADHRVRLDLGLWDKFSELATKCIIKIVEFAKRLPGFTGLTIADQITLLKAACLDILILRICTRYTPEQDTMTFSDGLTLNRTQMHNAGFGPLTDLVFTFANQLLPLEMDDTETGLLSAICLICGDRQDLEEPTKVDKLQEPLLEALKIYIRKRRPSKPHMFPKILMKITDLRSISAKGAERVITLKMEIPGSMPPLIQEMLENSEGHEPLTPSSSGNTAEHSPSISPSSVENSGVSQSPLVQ
Outline: (§1)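 HeLa cells were cotransfected with receptor/CAT reporter constructs plus a constant β-galactosidase plasmid as internal control. Cells were incubated with submaximal ATRA (10–7 M) plus increasing concentrations of test compound, and CAT expression was measured after 24 h. Dilution medium without retinoid served as vehicle control and ATRA as positive control.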

spermatogenesis in mice [2] = assay: Oral administration, effect on spermatogenesis in mice; type: in vivo, CD1 mice; conditions: for Morphology of caudal epididymides: oral 10 mg/kg for 7 days; for Morphology of caudal epididymides / Epididymal sperm motility: 1-month post-treatment; for Testicular weight compared with control: oral 2 and 10 mg/kg for 7 days, mean±SD of five mice; for Effect on spermatogenesis (testis morphology): oral 2.0 and 10 mg/kg for 7 days, one-month after dosing; for Epididymal sperm motility: oral, 7 days
Outline: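 Male CD1 mice received test compound by oral gavage daily at 2 or 10 mg/kg for 7 days; controls got vehicle alone for 7 days. Body weight was monitored throughout. One month post-treatment, testes were collected and weighed (mean ± SD, five mice per regimen; […] Student's t-test vs age-matched controls). Testes and epididymides were sectioned for histology with tubule staging.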

spermatogenesis in mice [3] = assay: IV and IP administration, effect on spermatogenesis in mice; type: in vivo, CD1 mice
Outline: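 Male CD1 mice dosed daily with test compound at 10 mg/kg by IV (for 3, 6 or 7 days; n = 2 for 6 and 7 days) or IP (7 days), against vehicle-only controls. Testes taken […] were sectioned and examined histologically for spermatid alignment and release in tubules. Reversibility was assessed by testis histology 4 weeks post-treatment.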

RARγ = molecular target: T2, RARγ (Homo sapiens, UniProt P13631); assay: Transactivation competition assay; type: cell-based; conditions: HeLa cells, 10^−7M ATRA, increasing concentrations of retinoid, 24 hours
T2 sequence (P13631 1-454): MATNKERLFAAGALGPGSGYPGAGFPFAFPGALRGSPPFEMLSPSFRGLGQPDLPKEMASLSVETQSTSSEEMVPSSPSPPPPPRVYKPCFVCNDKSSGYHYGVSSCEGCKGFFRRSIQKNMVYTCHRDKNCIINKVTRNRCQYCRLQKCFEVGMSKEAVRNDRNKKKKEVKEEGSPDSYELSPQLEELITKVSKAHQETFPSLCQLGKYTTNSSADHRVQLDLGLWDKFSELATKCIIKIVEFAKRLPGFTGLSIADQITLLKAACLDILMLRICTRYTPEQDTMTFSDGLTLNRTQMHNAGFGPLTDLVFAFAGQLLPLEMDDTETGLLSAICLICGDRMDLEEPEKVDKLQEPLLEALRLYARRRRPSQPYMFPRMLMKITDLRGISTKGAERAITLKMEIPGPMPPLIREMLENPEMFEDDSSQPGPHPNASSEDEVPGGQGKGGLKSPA
Outline: as §1

RARs [4] = conditions: concomitantly transfected RARs; cited from earlier work
RARs [5] = assay: Transactivation assay; type: cell-based; conditions: concomitantly transfected RARs

Row | Competition of ATRA-induced CAT expression, RARβ (RARβ) | Competition of ATRA-induced CAT expression, RARγ (RARγ) | SMILES | Effect on spermatogenesis in mice (spermatogenesis in mice [1]) | Side-effects in mice (spermatogenesis in mice [1]) | Morphology of caudal epididymides (spermatogenesis in mice [2]) | Testicular weight compared with control (spermatogenesis in mice [2]) | Effect on spermatogenesis (testis morphology) (spermatogenesis in mice [2]) | Epididymal sperm motility (spermatogenesis in mice [2]) | Effect on spermatid alignment and sperm release (spermatogenesis in mice [3]; IV 10 mg/kg for 6 and 7 days, one-day post-treatment) | Effect on spermatogenesis 4-weeks post-treatment (reversibility) (spermatogenesis in mice [3]; IV, 4-weeks post-treatment) | Induction of RARE-CAT reporter expression by compound alone (RARs [4]) | Induction of RARE-CAT reporter expression by compound alone (RARs [5])
1 |  |  | CC1(C)CC=C(c2ccccc2)c2cc(/C=C/c3ccc(C(=O)O)cc3)ccc21 [compound 1] | inhibited spermatogenesis | without any observable side-effects |  |  |  |  |  |  |  | 
2 | minimal activity | minimal activity | Cc1ccc(C2=CCC(C)(C)c3ccc(C(=O)Nc4ccc(C(=O)O)cc4)cc32)cc1 [compound 2] |  |  | appeared normal | No significant differences | no effect on spermatogenesis | normal motility | Acute disruptive effects | No effect on spermatogenesis | did not, by themselves, induce reporter expression | 
3 | minimal activity | minimal activity | CC1(C)CC=C(c2cnc3ccccc3c2)c2cc(C(=O)Nc3ccc(C(=O)O)cc3)ccc21 [compound 3] |  |  | appeared normal | No significant differences | no effect on spermatogenesis | normal motility |  |  |  | did not, by themselves, induce reporter expression
